For 3 compounds, inhibition, IC50 and Ratio IC50 results are on record in ChEMBL document CHEMBL4011632, “Design, Synthesis, and Evaluation of Thiazolidine-2,4-dione Derivatives as a Novel Class of Glutaminase Inhibitors” (J Med Chem, 2017).

pIC50: −log10 of the molar value.

In assay [1] the test system is ASPC1. In words: Anticlonogenic activity against human Aspc-1 cells at 10 uM after 21 days by crystal violet staining based assay relative to control. Format: functional. The note with it: ASPC1, 504 h. Summed up:
(§1)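 Anchorage-dependent colony formation: AsPC-1 cells seeded at 1000 cells/well in six-well plates and treated with compound. Colony formation is expressed as percent of vehicle treatment. Mean ± SD from at least three independent experiments, each in duplicate.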

Assay [2] can be described thus: Inhibition of recombinant human His-tagged KGA K507A mutant expressed in Escherichia coli BL21(DE3)pLysS using glutamine substrate preincubated for 10 mins followed by substrate addition measured after 60 mins.
A further assay deals with MDA-MB-231. As to the kind of experiment: Growth inhibition of human MDA-MB-231 cells after 72 hrs by MTS assay. The note with it: MDA-MB-231, 72 h. Format: functional, cell-based. In short, it runs like this: (§2)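 Growth inhibition by MTS viability read-out. Cells seeded in 96-well plates at 4000/well (AsPC-1) or 8500/well (MDA-MB-231). Mean ± SD from at least three independent experiments, each in duplicate.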
(Formazan colour is commonly taken as a measure of viable cells.)

Assay [3] is filed under the species Homo sapiens. As to the kind of experiment: Selectivity ratio of IC50 for recombinant human His-tagged KGA K507A mutant expressed in Escherichia coli BL21(DE3)pLysS to IC50 for human His-tagged KGA (L123 to L669 residues) expressed in Escherichia coli BL21(DE3)pLysS.
Assay [4] is described as follows: Inhibition of recombinant human His-tagged KGA R387L mutant expressed in Escherichia coli BL21(DE3)pLysS using glutamine substrate preincubated for 10 mins followed by substrate addition measured after 60 mins.
Assay [5] deals with ASPC1. In words: Anticlonogenic activity against human Aspc-1 cells at 2 uM after 21 days by crystal violet staining based assay relative to control. The note with it: ASPC1, 504 h. Format: functional. In short, it runs like this: as §1
Assay [6] concerns the target T1, Glutaminase kidney isoform, mitochondrial (Homo sapiens, UniProt O94925).
T1 sequence (O94925 whole entry): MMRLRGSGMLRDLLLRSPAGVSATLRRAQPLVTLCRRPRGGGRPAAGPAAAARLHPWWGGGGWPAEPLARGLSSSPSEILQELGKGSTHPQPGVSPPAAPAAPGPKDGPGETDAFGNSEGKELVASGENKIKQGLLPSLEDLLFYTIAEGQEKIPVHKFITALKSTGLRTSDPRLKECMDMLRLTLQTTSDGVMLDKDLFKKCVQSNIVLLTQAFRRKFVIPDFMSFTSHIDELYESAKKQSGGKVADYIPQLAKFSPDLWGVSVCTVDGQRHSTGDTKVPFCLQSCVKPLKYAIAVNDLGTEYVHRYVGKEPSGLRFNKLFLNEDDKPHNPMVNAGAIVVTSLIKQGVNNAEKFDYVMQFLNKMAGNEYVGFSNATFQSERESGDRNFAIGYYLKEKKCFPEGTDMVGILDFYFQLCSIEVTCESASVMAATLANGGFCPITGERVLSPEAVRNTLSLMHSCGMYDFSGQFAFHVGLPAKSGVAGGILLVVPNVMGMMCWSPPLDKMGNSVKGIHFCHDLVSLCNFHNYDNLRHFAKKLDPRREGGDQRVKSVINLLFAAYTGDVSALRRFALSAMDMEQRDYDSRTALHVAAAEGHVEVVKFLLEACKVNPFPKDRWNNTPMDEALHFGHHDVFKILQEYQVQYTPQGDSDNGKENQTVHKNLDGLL
In words: Inhibition of recombinant human His-tagged KGA (L123 to L669 residues) expressed in Escherichia coli BL21(DE3)pLysS using glutamine substrate preincubated for 10 mins followed by substrate addition measured after 60 mins by glutamate dehydrogenase coupled enzyme assay.

The target in assay [7] is T2, Glutaminase liver isoform, mitochondrial (Homo sapiens, UniProt Q9UI32).
T2 sequence (Q9UI32 whole entry): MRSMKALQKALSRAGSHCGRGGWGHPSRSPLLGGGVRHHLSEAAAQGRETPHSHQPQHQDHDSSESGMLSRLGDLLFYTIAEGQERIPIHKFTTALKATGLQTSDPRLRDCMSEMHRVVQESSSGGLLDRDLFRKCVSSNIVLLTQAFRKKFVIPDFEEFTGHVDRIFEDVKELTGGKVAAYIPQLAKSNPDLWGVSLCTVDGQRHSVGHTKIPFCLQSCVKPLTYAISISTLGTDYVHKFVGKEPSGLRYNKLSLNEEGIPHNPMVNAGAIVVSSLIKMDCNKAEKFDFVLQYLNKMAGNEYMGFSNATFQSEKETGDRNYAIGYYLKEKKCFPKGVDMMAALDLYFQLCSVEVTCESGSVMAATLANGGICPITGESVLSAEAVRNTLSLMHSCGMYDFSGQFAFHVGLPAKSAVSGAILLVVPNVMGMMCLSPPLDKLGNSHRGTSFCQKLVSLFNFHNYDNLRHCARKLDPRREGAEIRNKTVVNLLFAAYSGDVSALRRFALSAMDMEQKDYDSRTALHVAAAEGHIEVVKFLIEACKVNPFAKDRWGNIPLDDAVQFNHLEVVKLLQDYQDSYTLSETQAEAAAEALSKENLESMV
As to the kind of experiment: Inhibition of recombinant human His-tagged GAB (P56 to V602 residues) expressed in Escherichia coli C41(DE3)pLysS using glutamine as substrate preincubated for 10 mins followed by substrate addition measured after 60 mins by glutamate dehydrogenase coupled enzyme assay.

For assay [8], the target named is T1, Glutaminase kidney isoform, mitochondrial. In words: Inhibition of recombinant human MCF7 cells derived His-tagged GAC (L123 to S598 residues) expressed in Escherichia coli C41(DE3)pLysS using glutamine as substrate preincubated for 10 mins followed by substrate addition measured after 60 mins by glutamate dehydrogenase coupled enzyme assay. Summed up:
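Human GAC cloned from MCF7 cDNA into pET28a(+) as a His-tagged construct. Expressed in E. coli C41(DE3)pLysS in Terrific Broth with kanamycin, induced with 1 mM IPTG for 6 h at 25 °C. Purified on Ni2+ resin with 500 mM imidazole elution and exchanged into 50 mM NaH2PO4, 50 mM Tris-HCl pH 8.0, 2 mM DTT, 50% glycerol. Activity measured by two-step glutaminase assay.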

The species named for assay [9] is Homo sapiens. In words: Selectivity index, ratio of IC50 for recombinant human His-tagged GAB (P56-V602 residues) expressed in Escherichia coli C41(DE3)pLysS to IC50 for recombinant human His-tagged KGA (L123 to L669 residues) expressed in Escherichia coli BL21(DE3)pLysS.
The test system of assay [10] is ASPC1. In words: Growth inhibition of human Aspc-1 cells after 72 hrs by MTS assay. Particulars: ASPC1, 72 h. The class given is functional, cell-based. In short, it runs like this: as §2
The species named for assay [11] is Homo sapiens. As to the kind of experiment: Selectivity ratio of IC50 for recombinant human His-tagged KGA S384A mutant expressed in Escherichia coli BL21(DE3)pLysS to IC50 for human His-tagged KGA (L123 to L669 residues) expressed in Escherichia coli BL21(DE3)pLysS.

For orientation: inhibition means the share of the control response that was lost under treatment. Lower therefore signals a response near the control. The pIC50 is −log10 of the IC50, conventionally taken in molar units. Take `Cc1cc(/C=C2\SC(=O)NC2=O)c(C)n1-c1ccc(-c2ccc(/C=C3\SC(=O)NC3=O)cc2)cc1`: at 10 µM the inhibition in the assay on ASPC1 [1] was 59%. Also, the pIC50 in assay [2] was 5.98; in the assay with MDA-MB-231 it was 4.38; in assay [4], 5.90; in assay [6], 6.99; in assay [7], 5.93; in assay [8] it was 6.42. In the assay on ASPC1 [10], the pIC50 is 4.46. The Ratio IC50 is 10.2 in the assay filed under Homo sapiens [3], 12 in the assay listed under Homo sapiens [9] and 3.5 in the assay listed under Homo sapiens [11]. In the assay on ASPC1 [5], this compound showed an inhibition at 2 µM of 13%.
In the assay on ASPC1 [1], `Cc1cc(/C=C2\SC(=O)NC2=O)c(C)n1-c1ccc(-c2ccc(/C=C3\SC(=O)NC3=O)c(Cl)c2)cc1` showed an inhibition at 10 µM of 51%. The pIC50 in [2] was 6.57; in the assay on MDA-MB-231 it was less than 4.30; in [4], 6.11; in assay [6], 7.24; in assay [7], 5.38; in assay [8], 6.59. The pIC50 in the assay with ASPC1 [10] was less than 4.30. The Ratio IC50 in the assay filed under Homo sapiens [3] was found to be 4.7; in the assay listed under Homo sapiens [9] it was 74; in the assay filed under Homo sapiens [11], 1.5. In the assay on ASPC1 [5], this compound yielded an inhibition at 2 µM of 18%.
`O=C1NC(=O)/C(=C/c2ccc(-c3ccc(-n4c(-c5cccs5)cc(/C=C5\SC(=O)NC5=O)c4-c4cccs4)cc3)cc2)S1`: in the assay on ASPC1 [1], the inhibition at 10 µM stood at 87%. The negative logarithm of the IC50 (pIC50) with MDA-MB-231 was 4.54; in assay [6] it was 7.30; in [7], 6.99; in assay [8] it was 7.31; with ASPC1 [10], 4.83. 2 µM produced 64% inhibition with ASPC1 [5]. Besides, in the assay filed under Homo sapiens [9], the Ratio IC50 was determined as 2.
